Calls of active or inactive are those of the source. The rule behind the calls is not given here.
What was measured:
[1] = tested on: Human immunodeficiency virus 1; experiment: Antiviral activity against HIV1 with RT V106A mutation by cytopathic cell killing assay; type: functional, organism-based
[2] = tested on: Human immunodeficiency virus 1; experiment: Antiviral activity against HIV1 infected CEM cells; type: functional, organism-based; conditions: for EC50: Human immunodeficiency virus 1, CCRF-CEM; for Activity: CCRF-CEM
Outline: (§1)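 Cell-based assay in HIV-1-infected CEM cells, read out as protection from virus-induced cell killing.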

[3] = Toxicity against CEM cells; type: cell-based; conditions: human, CEM (CCRF-CEM) cells; read-out: TC50 (the source's name)
[4] = tested on: Human immunodeficiency virus 1; experiment: Antiviral activity against HIV1 with RT Y181C mutation by cytopathic cell killing assay; type: functional, organism-based
[5] = tested on: Human immunodeficiency virus 1; experiment: Antiviral activity against wild type HIV1 NL4-3 by cytopathic cell killing assay; type: functional, organism-based; conditions: Human immunodeficiency virus 1, NL4-3; outline: as §1
[6] = tested on: Human immunodeficiency virus 1; experiment: Antiviral activity against HIV1 with RT K101E mutation by cytopathic cell killing assay; type: functional, organism-based
[7] = tested on: Human immunodeficiency virus 1; experiment: Antiviral activity against HIV1 with RT Y188C mutation by cytopathic cell killing assay; type: functional, organism-based
[8] = tested on: Human immunodeficiency virus 1; experiment: Antiviral activity against HIV1 with RT V108I mutation by cytopathic cell killing assay; type: functional, organism-based
[9] = tested on: Human immunodeficiency virus 1; experiment: Antiviral activity against HIV1 with RT L100I mutation by cytopathic cell killing assay; type: functional, organism-based
[10] = tested on: Human immunodeficiency virus 1; experiment: Antiviral activity against HIV1 with RT K103N mutation by cytopathic cell killing assay; type: functional, organism-based
[11] = target: Human immunodeficiency virus type 1 reverse transcriptase (Human immunodeficiency virus 1) (UniProt Q72547); experiment: Inhibition of HIV1 reverse transcriptase at 1 uM
Outline: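 Wild-type HIV-1 RT enzyme screen with rC-dG template-primer. Percent inhibition is the mean of two experiments, each run in triplicate.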

[12] = target: Human immunodeficiency virus type 1 reverse transcriptase (Human immunodeficiency virus 1, UniProt Q72547); experiment: Inhibition of HIV1 NL4-3 reverse transcriptase

| SMILES | EC50 [2] | CC50 [3] | EC50 [4] | EC50 [5] | EC50 [6] | EC50 [8] | EC50 [9] | EC50 [10] | inhibition [11] | IC50 [12] | also measured |
| --- | --- | --- | --- | --- | --- | --- | --- | --- | --- | --- | --- |
| OCc1cccc2c1nc(-c1c(F)cccc1F)n2Cc1c(F)cccc1F | 23 nM | 58100 nM | 720 nM | 48 nM | 5000 nM | 23 nM | 20 nM | 13600 nM |  |  | EC50 [1]: 5900 nM; EC50 [7]: 170 nM |
| NCc1cccc2c1nc(-c1c(F)cccc1F)n2Cc1c(F)cccc1F | 37 nM | 49300 nM | 12800 nM | 1360 nM | 1490 nM | 2510 nM |  | > 50000 nM |  |  | EC50 [1]: 9230 nM; EC50 [7]: 11600 nM |
| Cc1cccc2c1nc(-c1c(F)cccc1F)n2Cc1c(F)cccc1F | 440 nM | > 100000 nM | 6000 nM | 500 nM | 16700 nM | 2800 nM | 300 nM | 8100 nM | 71% | 200 nM | EC50 [7]: 2300 nM |
| Oc1cccc2c1nc(-c1c(F)cccc1F)n2Cc1c(F)cccc1F | 650 nM | > 100000 nM |  |  |  |  |  |  |  |  |  |
| N#Cc1cccc2c1nc(-c1c(F)cccc1F)n2Cc1c(F)cccc1F | 430 nM | 26700 nM |  |  |  |  |  |  |  |  |  |
| O=[N+]([O-])c1cccc2c1nc(-c1c(F)cccc1F)n2Cc1c(F)cccc1F | 2400 nM | 30100 nM |  |  |  |  |  |  |  | 1880 nM |  |
| Fc1cccc(F)c1Cn1c(-c2c(F)cccc2F)nc2cc(Cl)ccc21 |  |  |  |  |  |  |  |  | 48% |  |  |
| Fc1cccc(F)c1Cn1c(-c2c(F)cccc2F)nc2cc(Br)ccc21 |  |  |  |  |  |  |  |  | 43% |  |  |
| N=C(NO)c1cccc2c1nc(-c1c(F)cccc1F)n2Cc1c(F)cccc1F | 190 nM | 23100 nM |  |  |  |  |  |  |  |  |  |
| CC(=O)OCc1cccc2c1nc(-c1c(F)cccc1F)n2Cc1c(F)cccc1F | 59 nM | 55800 nM | 2320 nM | 62 nM | 25 nM | 13 nM | 68 nM | 27 nM |  |  | EC50 [1]: 4500 nM; EC50 [7]: 33 nM |
| Cc1cccc2nc(-c3c(F)cccc3F)n(Cc3c(F)cccc3F)c12 |  |  |  |  |  |  |  |  | 1% |  |  |
| O=[N+]([O-])c1ccc2c(c1)nc(-c1c(F)cccc1F)n2Cc1c(F)cccc1F |  |  |  |  |  |  |  |  | 30% |  |  |
| N#CCc1cccc2c1nc(-c1c(F)cccc1F)n2Cc1c(F)cccc1F | 60 nM |  | 2200 nM | 60 nM |  |  |  | 4200 nM |  |  |  |
| Cc1cc(C)c2nc(-c3c(F)cccc3F)n(Cc3c(F)cccc3F)c2c1 |  |  |  |  |  |  |  |  | 37% |  |  |
| CC(=O)N(C)Cc1cccc2c1nc(-c1c(F)cccc1F)n2Cc1c(F)cccc1F | 580 nM | 20600 nM |  |  |  |  |  |  |  |  |  |
| Fc1cccc(F)c1Cn1c(-c2c(F)cccc2F)nc2c(Cl)cccc21 | 440 nM | 30400 nM | 8400 nM | 500 nM | > 20000 nM | 3200 nM | 300 nM | 10200 nM | 75% | 2630 nM | EC50 [7]: 3400 nM |
| Fc1cccc(F)c1Cn1c(-c2c(F)cccc2F)nc2c(Br)cccc21 | 370 nM | 24500 nM | 10700 nM | 500 nM | > 20000 nM | 4200 nM | 500 nM | > 20000 nM | 78% | 1610 nM | EC50 [7]: 3700 nM |
| Fc1cccc(F)c1Cn1c(-c2c(F)cccc2F)nc2ccc(Cl)cc21 |  |  |  |  |  |  |  |  | 69% |  |  |
| Fc1cccc(F)c1Cn1c(-c2c(F)cccc2F)nc2c(CCl)cccc21 | 180 nM | 13400 nM | 2380 nM | 160 nM | 460 nM | 210 nM | 80 nM | 3340 nM |  |  | EC50 [1]: 4700 nM; EC50 [7]: 570 nM |
| Cc1ccc2c(nc(-c3c(F)cccc3F)n2Cc2c(F)cccc2F)c1C |  |  |  |  |  |  |  |  | 26% |  |  |

| SMILES | EC50 [2] | CC50 [3] | EC50 [4] | EC50 [5] | EC50 [6] | EC50 [8] | EC50 [9] | EC50 [10] | inhibition [11] | IC50 [12] | also measured |
| --- | --- | --- | --- | --- | --- | --- | --- | --- | --- | --- | --- |
| O=Cc1cccc2c1nc(-c1c(F)cccc1F)n2Cc1c(F)cccc1F | 120 nM | 820 nM |  |  |  |  |  |  |  |  |  |
| NC(=O)c1cccc2c1nc(-c1c(F)cccc1F)n2Cc1c(F)cccc1F | 4900 nM | > 100000 nM |  |  |  |  |  |  |  |  |  |
| CC(=O)Nc1cccc2c1nc(-c1c(F)cccc1F)n2Cc1c(F)cccc1F | 1480 nM | 39300 nM | > 100000 nM | 1970 nM |  |  | 3250 nM | > 100000 nM |  | 54700 nM |  |
| CN(C)c1cccc2c1nc(-c1c(F)cccc1F)n2Cc1c(F)cccc1F | 2370 nM | > 100000 nM |  |  |  |  |  |  |  | 40000 nM |  |
| COC(=O)c1cccc2c1nc(-c1c(F)cccc1F)n2Cc1c(F)cccc1F |  | 57700 nM |  |  |  |  |  |  |  | 158000 nM | Activity [2]: inactive |
| O=C(O)c1cccc2c1nc(-c1c(F)cccc1F)n2Cc1c(F)cccc1F |  | 23500 nM |  |  |  |  |  |  |  |  | Activity [2]: inactive |
| CC(=O)NCc1cccc2c1nc(-c1c(F)cccc1F)n2Cc1c(F)cccc1F |  | 20800 nM |  |  |  |  |  |  |  |  | Activity [2]: inactive |
| Cc1ccc2nc(-c3c(F)cccc3F)n(Cc3c(F)cccc3F)c2c1 |  |  |  |  |  |  |  |  | 42% |  |  |
| CCc1cccc2c1nc(-c1c(F)cccc1F)n2Cc1c(F)cccc1F | 820 nM | 26100 nM | 7180 nM | 900 nM | > 50000 nM | > 50000 nM | 2480 nM | > 50000 nM |  | 17500 nM |  |
| Cc1ccnc2c1NC(=O)c1cccnc1N2C1CC1 [NEVIRAPINE] | 35 nM |  | 4900 nM | 100 nM | 1100 nM | 200 nM | 720 nM | 1090 nM |  |  | EC50 [1]: 2360 nM; EC50 [7]: 100 nM |
| Fc1cccc(F)c1Cn1c(-c2c(F)cccc2F)nc2ccccc21 | 1700 nM | 18800 nM |  |  |  |  |  |  | 50% | 110 nM |  |
| CC(C)c1cccc2c1nc(-c1c(F)cccc1F)n2Cc1c(F)cccc1F | 6340 nM | 27000 nM |  |  |  |  |  |  |  |  |  |
| COCc1cccc2c1nc(-c1c(F)cccc1F)n2Cc1c(F)cccc1F | 60 nM |  |  |  |  |  |  |  |  |  |  |
| CNc1cccc2c1nc(-c1c(F)cccc1F)n2Cc1c(F)cccc1F | 1700 nM | 27200 nM |  |  |  |  |  |  |  | 4940 nM |  |
| Nc1cccc2c1nc(-c1c(F)cccc1F)n2Cc1c(F)cccc1F | 460 nM | 26300 nM | 9200 nM | 400 nM | > 20000 nM | 3300 nM | 1200 nM | 3100 nM |  | 280 nM | EC50 [7]: 2000 nM |
| Cc1ccc2c(c1)nc(-c1c(F)cccc1F)n2Cc1c(F)cccc1F |  |  |  |  |  |  |  |  | 22% |  |  |
| CN(C)C(=O)c1cccc2c1nc(-c1c(F)cccc1F)n2Cc1c(F)cccc1F |  | 80100 nM |  |  |  |  |  |  |  |  | Activity [2]: inactive |
| COc1cccc2c1nc(-c1c(F)cccc1F)n2Cc1c(F)cccc1F | 60 nM | 44300 nM | 260 nM | 60 nM | 2820 nM | 2820 nM | 160 nM | > 50000 nM |  | 7.3 nM |  |
| [N-]=[N+]=NCc1cccc2c1nc(-c1c(F)cccc1F)n2Cc1c(F)cccc1F | 45 nM | > 100000 nM | 280 nM | 45 nM | 600 nM | 26 nM | 80 nM | 1480 nM |  |  | EC50 [1]: 610 nM; EC50 [7]: 220 nM |

Reference: ChEMBL document CHEMBL1148728, “Synthesis, biological activity, and crystal structure of potent nonnucleoside inhibitors of HIV-1 reverse transcriptase that retain activity against mutant forms of the enzyme” (J Med Chem, 2007)
